# Assay outcomes (PubChem)
# TNAP act hiacc: TNAP activators at high phosphate acceptor level, primary screen, biochemical, luminescence, uHTS | Alkaline phosphatase, tissue-nonspecific isozyme (Homo sapiens), P05186 | purified TNAP, CDP-star luminescence, 1 M DEA, 30 min; active compounds read high; 0 = EDTA background, 1 = DMSO-only activity | activation factor at 20 µM | 200,000 tested, under 10 active | AID 1136, 2008;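 active = activation factor at least 2 at 20 µM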
# Target sequence (P05186 whole entry, looked up): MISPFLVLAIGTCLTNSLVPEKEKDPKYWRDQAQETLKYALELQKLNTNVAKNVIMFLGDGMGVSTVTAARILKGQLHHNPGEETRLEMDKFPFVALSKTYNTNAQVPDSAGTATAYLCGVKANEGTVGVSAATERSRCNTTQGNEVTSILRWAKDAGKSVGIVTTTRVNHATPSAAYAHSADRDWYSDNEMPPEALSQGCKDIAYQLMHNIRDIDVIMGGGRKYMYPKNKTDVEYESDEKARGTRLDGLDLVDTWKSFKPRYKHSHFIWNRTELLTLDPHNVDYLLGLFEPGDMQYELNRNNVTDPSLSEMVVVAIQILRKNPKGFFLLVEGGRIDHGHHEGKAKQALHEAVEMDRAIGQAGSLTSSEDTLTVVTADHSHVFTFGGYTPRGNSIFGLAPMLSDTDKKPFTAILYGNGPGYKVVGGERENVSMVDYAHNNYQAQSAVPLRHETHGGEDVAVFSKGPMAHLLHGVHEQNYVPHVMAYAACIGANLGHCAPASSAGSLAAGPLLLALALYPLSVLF
#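 Assay system: human TNAP; Input: enzyme diluted 1/800 final; Reagent: CDP-star luminogenic substrate at 100 µM final; Timing: 30 min, room temperature; Signal: luminescence; Evaluation: TNAP activation factor scaled between EDTA and DMSO control wells.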
# PTEN del growth: growth suppression of PTEN-null HCT116, primary screen, cell-based, CellTiter-Glo; HCT116 PTEN-null viability, 60 h; active compounds read low; viability, % at 10 µM; hit rate 1.2% among 140,000;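 active = viability at or below a set limit, 4 SD under the median of all tested compounds, cut at about 3.7% in these data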;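 note: PTEN knockout HCT116 line with beta catenin targeted HCT116 as companion control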
# TNAP inh noacc: human TNAP enzyme inhibitors, primary screen, biochemical, luminescent, no phosphate acceptor, uHTS; Alkaline phosphatase, tissue-nonspecific isozyme (Homo sapiens), P05186; purified TNAP, CDP-star luminescence, 30 min; inhibition, % at 20 µM; hit rate 0.26% among 200,000; AID 1012, 2008;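 active = tissue-nonspecific alkaline phosphatase inhibition above about 50% at 20 µM in the single-dose screen, limit read from the data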;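 note: 0% = DMSO negative control and 100% = EDTA positive control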
# bCat KO growth: primary screen for growth suppressors in beta-catenin knockout HCT116 cells (colon tumor, human). HCT116 beta-catenin knockout viability, CellTiter-Glo, 60 h; active compounds read low. viability, % at 10 µM. hit rate 1.5% among 140,000;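 active = viability at or under a set limit, the compound median less 4 SD, cut at about 6% in these data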;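 note: 0% = Hyamine 1622 control at 20 µM and 100% = untreated cell control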
# Lmaj promast: Leishmania major promastigote growth inhibition, primary screen; inhibition, % at 10 µM; Leishmania major promastigotes, resazurin fluorescence viability; hit rate 9% among 200,000; AID 1063, 2008; in the data active = inhibition above about 50%;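 note: promastigotes grown with compound for 44 hours at 28 °C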
# TNAP inh hi DEA: human TNAP enzyme inhibitors, primary screen, biochemical, luminescent, high phosphate acceptor level, uHTS. Alkaline phosphatase, tissue-nonspecific isozyme (Homo sapiens), P05186. purified TNAP, CDP-star luminescence, 1 M DEA. inhibition, % at 20 µM. hit rate 0.03% among 200,000. AID 1135, 2008;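 active = over 50% inhibition of tissue-nonspecific alkaline phosphatase at 20 µM in the single-dose screen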;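 note: plate controls were DMSO wells for no effect and EDTA-quenched wells as full inhibition for full effect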
# Lmaj promast 1uM: Leishmania major promastigote growth inhibition, confirmation, 1 µM repeat of primary hits; inhibition, % at 1 µM; AID 1258, 2008; shares compounds with Lmaj promast; hit rate 13% among 1,100; L. major promastigote growth, resazurin fluorescence, 48 h;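 active = inhibition above about 50% in both repeat tests, limit read from the data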
# The depositor's hits bear a star; u = inconclusive; x = no result shown. In the library only some 9.6% were active in any assay of this set; here they are far more common.
SMILES,TNAP act hiacc,PTEN del growth,TNAP inh noacc,bCat KO growth,Lmaj promast,TNAP inh hi DEA,Lmaj promast 1uM
Cc1ccccc1N1C(=O)C2C3C=CC(C2C1=O)N(C)C3=O (stereo not given),1,96,-10,79,-6,0,x
O=C(Nc1ccc(CN2CCOCC2)cc1)c1cccs1,1,100,-13,100,96*,-2,-11
COc1ccc(OC)c(NC(=O)C(=O)NCCC2=CCCCC2)c1,1,95,-22,94,-4,-3,x
CCOc1ccc(N(CC(=O)NCC2CCCO2)C(=O)CCC(=O)Nc2nccs2)cc1 (stereo not given),1.1,x,-11,x,-8,-8,x
CC1Cc2ccccc2N1C(=S)Nc1ccc(S(N)(=O)=O)cc1 (stereo not given),1,91,-2,84,80*,0,-22
Cc1c([N+](=O)[O-])ccc(S(=O)(=O)N2CCC(C(N)=O)CC2)c1C,1.1,98,-8,95,84*,-5,-9
CC(=O)Nc1cccc(NC(=O)CS(=O)(=O)c2cn(CC(=O)N3CCOCC3)c3ccccc23)c1,1.1,x,-13,x,-4,-5,x
FC(F)Oc1ccc(/C=N/c2c(-c3ccc(OC(F)F)cc3)nc3n2CCS3)cc1,1,62,2,66,72*,4,22
COc1ccc(O[C@H]2C=C[C@@H](c3ccccc3)O[C@@H]2CO/N=C(\C)CCN2CCCCc3nc(C)c(C)cc32)cc1,1.1,24,1,20,84*,-6,16
CC(=O)Nc1cccc(NC(=O)C(=O)c2cn(CC(=O)N3CCCCC3)c3ccccc23)c1,1.1,x,-1,x,0,-5,x
CCOC(=O)c1cccc(Nc2nc(-c3cccnc3)nc3ccccc23)c1,1,10,-7,13,92*,-4,21
COc1ccc(C(N)CCc2ccc(C)o2)cc1 (stereo not given),1,79,-8,77,54*,-4,-15
Cc1ccc(C(=O)NC(=C(Cl)Cl)S(=O)(=O)c2ccccc2)cc1,1,77,4,77,72*,2,-7
[O-][N+]1=c2ccc(Nc3ccccc3)cc2=NC12CCCCC2,0.9,1.1*,16,1.6*,100*,13,66*
C=CCSC1=NN2CCS(=O)(=O)N=C2S1,1,x,-16,x,100*,-4,-8
OCCC1CN(Cc2cccnc2)CCN1CCc1ccccc1 (stereo not given),1,x,-8,x,9,-3,x
CCC(C)/C(C)=N/NC(=O)c1cn(-c2ccccc2)nc1-c1ccccc1 (stereo not given),1,96,-23,93,11,-4,x
COCCCNC(=S)NC1CCCCC1,1.1,103,0,95,-5,-5,x
CCOC(=O)c1c(C)n(-c2ccc(C)cc2)c2c(CC(C)=O)c(Br)c(OC)c(O)c12,1.1,87,-7,98,-1,-6,x
CCN1CCN(C(=O)c2cc3c(-c4ccc(Cl)cc4)nn(C)c3s2)CC1,1.1,37,-18,46,52*,-10,x
CCOCCCNC(=O)/C(C#N)=C/c1ccc(-c2ccc(S(=O)(=O)N3CCOCC3)cc2)o1,1,75,-16,72,18,2,x
C/C(=N\NC(=O)c1cccnc1)c1cccc([N+](=O)[O-])c1,1.1,x,-11,x,1,-6,x
CS(=O)(=O)N(CC(=O)Nc1ccccc1Cl)c1ccc(Cl)cc1,1.1,x,-7,x,5,-6,x
Cc1ccccc1N(C(=O)c1cccs1)c1nc2ccccc2s1,1.1,27,-8,25,99*,-12,u
c1ccc2c(NC3CCCC3)nnc(NC3CCCC3)c2c1,1.1,59,-14,59,97*,-6,12
SMILES,TNAP act hiacc,PTEN del growth,TNAP inh noacc,bCat KO growth,Lmaj promast,TNAP inh hi DEA,Lmaj promast 1uM
Cc1cccc(Nc2c(-c3ccc(O)cc3)nc3ncccn23)c1,1,x,-12,x,20,0,x
C=CCN(C(=O)c1cccc(N2C(=O)C3CC=CC(C)C3C2=O)c1)c1ccccc1 (stereo not given),1,x,-10,x,-9,-1,x
Cc1cc(C)nc(/N=c2/ssnc2Cl)c1,1,12,-5,41,99*,-2,94*
CC(C)Oc1cccc(C(=O)C2CCCN(S(C)(=O)=O)C2)c1 (stereo not given),1.1,x,-4,x,-3,-10,x
FC(F)(F)c1ccc(C2NCCc3sccc32)cc1 (stereo not given),1,x,-6,x,93*,-1,21
Cc1ccc(S(=O)(=O)N2CCC(=O)N(C(COCc3ccc(C(F)(F)F)cc3)Cc3ccccc3)CC2)cc1 (stereo not given),1,58,-4,60,73*,-3,-9
CCCN(CCC)C(=O)CCSCCC(=O)N(CCC)CCC,1,92,-9,95,-9,-4,x
Cc1cccc(C(=O)NC2=NCCS2)c1,1,x,-10,x,-13,-4,x
O=C(Nc1ccc(Cl)cn1)c1ccc([N+](=O)[O-])o1,1,x,0,x,100*,0,80*
COc1ccc(-n2c(SCC(=O)N3CCc4ccccc43)nnc2-c2c[nH]c3ccccc23)cc1,1,89,-11,90,4,-4,x
Cc1ccc(SCC(=O)Nc2cc([N+](=O)[O-])ccc2O)cc1,0.9,x,8,x,-8,9,x
CCN(CC)CCn1c(SCC(=O)NCc2ccco2)nc2c(sc3ccccc32)c1=O,1,81,-8,80,3,-1,x
CNC(=O)c1[nH]cnc1C(=O)Nc1ccccn1,1.1,x,-127,x,0,-8,x
COc1ccc2nc(Sc3c([N+](=O)[O-])nc(C)n3Cc3ccccc3)[nH]c2c1,1,1.7*,-1,4.6*,87*,1,x
S=C(NC1CCCCC1)N1CCN(Cc2ccccc2Cl)CC1,1.1,x,-8,x,8,-7,x
O=S(=O)(/N=C(/NS(=O)(=O)c1ccccc1)c1ccccc1)c1ccccc1,1,x,1,x,-6,-3,x
O=C(Nc1ccccc1NC(=O)NC1CCCCC1)NC1CCCCC1,1.1,4,-20,26,23,-6,x
O=C(CSc1nnc(CCc2ccccc2)n1-c1ccc(Cl)cc1)NCc1ccccc1,1.1,92,0,85,100*,-6,x
CCOc1ccc(C(C)C)cc1S(=O)(=O)n1ccnc1C,1,x,-14,x,15,-4,x
Cc1ccc(/C=C\c2nccc3c2[nH]c2ccccc23)cc1,1,x,-7,x,68*,-3,21
Nc1nonc1C(=O)N/N=C/c1cccc([N+](=O)[O-])c1,1,95,-8,97,54*,1,1
COC(=O)c1ccccc1NC(=O)Cn1c(=O)oc2ccc(Cl)cc21,1,101,-13,99,-1,0,x
COc1ccc(C(=O)CSC2=C(C#N)C3(CCCCC3)C(C#N)=C(N)N2)cc1,1.1,91,-14,78,58*,-8,x
